Bioassay records from PubChem.
PglD inh = PglD (C. jejuni) enzyme inhibition | purified PglD enzyme, DTNB colorimetric CoA detection | inhibition, % at 12.5 µM | actives 0.098% (n = 360,000) | AID 602405; in the data active = inhibition above about 16%, passing the limit was not always enough; inconclusive = no clear call, values can overlap the other calls
Cneo AK release = causes C. neoformans cell lysis | adenylate kinase release luminescence, 4 h; normalised: neutral wells 0, clomiphene wells 100 | lysis activity, % at 15 µM | actives 0.2% (n = 360,000);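 active = mean lysis activity across replicates of at least 80%, whatever share of replicates individually reach that level; inactive = mean lysis activity below 80%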
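Test system: log-phase Cryptococcus neoformans yeast cells. Input: 5 × 10^6 yeast cells/mL. Medium: fresh YPD growth medium. Doses: single dose. Incubation: static 4 h at 37 °C with compound, 1 h detection. Measured by: luminescent adenylate kinase detection reagent. Read-out: signal increase indicating cell lysis. Benchmarks: Clomiphene.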
Vif inh = inhibitors of HIV Vif. HEK293T cells, Vif self-association by quenched fluorescence, imaging, 24 h. inhibition, % at 7.49 µM. actives 0.35% (n = 340,000). AID 602346; in the data active = inhibition above about 50%, passing the limit was not always enough; inconclusive = no clear call, values can overlap the other calls; inactive = below about 31%
FGF22 binding = FGF22 (human) thermal shift binding; recombinant FGF22 thermal shift, SYPRO orange fluorescence; percent of sucrose octasulfate shift, DMSO zero; actives 1.5% (n = 340,000); activity (Tm shift, normalised), % at 9.99 µM;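 active = mean Tm shift, scaled 0 neutral to 100 positive control, at about 1.3% or above, every replicate too, limit read from the data; inconclusive = no clear call, values can overlap the other calls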
Target sequence (Q9HCT0 whole entry, looked up): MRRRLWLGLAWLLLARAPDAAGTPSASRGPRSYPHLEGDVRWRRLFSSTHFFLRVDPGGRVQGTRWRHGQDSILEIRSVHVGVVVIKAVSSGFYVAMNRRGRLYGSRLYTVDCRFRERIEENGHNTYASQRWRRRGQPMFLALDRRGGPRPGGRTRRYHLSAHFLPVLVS
Ecoli rRNA inh = inhibits bacterial ribosomal RNA function over humanized ribosomes. AID 720706. actives 1.6% (n = 350,000). GFP signal change (wild-type ribosome), % (concentration not given with the values). E. coli WT GFP vs humanized-ribosome RFP mutants, fluorescence, 24 h; hits give low values; DMSO median 0, no signal -100;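 active = significant combined selectivity score with lowered wild-type GFP, culture density cut under 30%, mutant RFP and density less affected; inactive = any of these conditions unmet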
PGC1a acetyl inh = modulators of PGC1a acetylation; U2OS PGC1a acetylation, AlphaScreen anti-acetyl-lysine; with virally co-expressed GCN5 acetyltransferase; inhibition, % at 15.6 µM; actives 0.17% (n = 350,000); AID 651687;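 active = every replicate shows inhibition of at least 40%; inconclusive = mean inhibition at least 40% but some replicate below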;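 also: 0% = neutral control wells and 100% = positive control wells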
Numbers without * were called inactive; ? = inconclusive; nt = not tested or not shown. In the library only some 2.9% were active in any assay of this set; here they are far more common.

SMILES	PglD inh	Cneo AK release	Vif inh	FGF22 binding	Ecoli rRNA inh	PGC1a acetyl inh
COC(=O)C[C@@H]1CC[C@H]2[C@H](COc3ccc(NC(=O)Nc4ccc(C#N)cc4)cc3C(=O)N2C)O1	2	-6	nt	0	-8	8
O=c1c(Cc2ccc(Cl)cc2Cl)c(O)ccn1Cc1ccncc1	nt	nt	-2	0	-35*	-16
Cc1cccc(CN2CCc3c([nH]c4ccccc34)C2CC(C)C)n1 (stereo not drawn)	0	-2	-10	0	4	-13
Cc1ccc(S(=O)(=O)NCC(=O)N/N=C/c2ccc(Cl)cc2Cl)cc1	-6	-3	-4	0	-35	4
COc1ccn(C2CCCCO2)c(=O)n1 (stereo not drawn)	3	3	43	43*	5	-3
C[C@@H]1CN([C@@H](C)CO)C(=O)c2cc(NS(=O)(=O)c3ccc(Cl)cc3)ccc2O[C@@H](C)CCCCO[C@H]1CN(C)CC1CCCCC1	-2	9	nt	0	-28	-15
NS(=O)(=O)c1ccc(NC(=S)NCc2ccc(Cl)cc2)cc1	-4	2	-3	nt	nt	0
COc1ccc2c3c(n(C)c2c1)[C@H](CO)N(Cc1ccccc1OC)CC31CN(CC2CCOCC2)C1	nt	nt	nt	nt	3	3
COc1ccc(-n2ncc(Cl)c(Cl)c2=O)cc1	nt	nt	3	nt	18	23
COc1ccccc1-c1cnc2c(c1)C(=O)N([C@H](C)CO)C[C@@H](C)[C@H](CN(C)Cc1cncnc1)O2	0	82*	nt	0	1	9
O=C(N/N=C/c1ccc(Cl)cc1Cl)c1ccc2nc[nH]c2c1	10	0	-8	0	-18*	nt
Cc1ccc(Cc2c(-c3ccc(Br)cc3)nc3ccc(Cl)cn23)cc1	4	-1	1	0	-27*	13
COC(=O)N/N=C/c1cn(Cc2ccccc2Cl)c2ccccc12	nt	nt	-4	0	-26*	nt
Cc1c(NC(=S)N/N=C/c2cc([N+](=O)[O-])ccc2O)c(=O)n(-c2ccccc2)n1C	-3	1	14	0	-22*	-1
CN1CCN(C(=O)C2=C[C@H](c3ccc(Br)cc3)C[C@H](OCc3ccc(CO)cc3)O2)CC1	nt	-16	nt	0	nt	-1
CCCc1cc(C(=O)OC)c(NC(=O)CCCC(=O)O)s1	nt	nt	-8	44*	6	-4
CC(C)[C@@H](C)NC(=O)N(C)C[C@H]1OCc2ccccc2-c2ccccc2C(=O)N([C@H](C)CO)C[C@@H]1C	1	5	nt	0	3	23
C[C@@H]1CN([C@H](C)CO)C(=O)c2cc(NC(=O)NC3CCCCC3)ccc2O[C@@H](C)CCCCO[C@@H]1CN(C)C(=O)CCC(F)(F)F	2	-3	nt	0	0	1
CCOC(=O)NCc1ccc2[nH]c(C)cc2c1	-5	136*	-3	0	2	12
Cc1cnc(CN2CCc3c([nH]c4ccccc34)C2CC(C)C)[nH]1 (stereo not drawn)	nt	nt	-1	43*	-6	-8
CO[C@@H]1CN(C)C(=O)c2ccc(NC(C)=O)cc2OC[C@H](C)N(C(=O)C2CC2)C[C@@H]1C	11	-8	nt	0	0	-8
C[C@@H]1CN([C@H](C)CO)C(=O)c2cc(C#Cc3ccccc3F)cnc2O[C@@H]1CN(C)C(=O)C1CC1	1	-15	nt	0	-1	-2
O=C(c1ccccc1)C(Nc1ccccn1)c1ccccc1 (stereo not drawn)	nt	nt	7	44*	-26	-2
Cc1ccc(NC(=O)CNCc2cccs2)c(Br)c1	0	-3	1	0	-27*	4
CC(C)NC(=O)N(C)C[C@H]1OCCCC[C@H](C)Oc2ccc(NS(=O)(=O)c3ccccc3)cc2C(=O)N([C@@H](C)CO)C[C@H]1C	-1	3	nt	0	-1	7
SMILES	PglD inh	Cneo AK release	Vif inh	FGF22 binding	Ecoli rRNA inh	PGC1a acetyl inh
O=C(C[C@@H]1C[C@@H]2c3cc(NC(=O)Nc4ccccc4)ccc3O[C@@H]2[C@H](CO)O1)NCCN1CCCCC1	-1	13	nt	0	2	-4
O=C(O)[C@H](Cc1ccccc1)N1C(=O)c2c(Cl)c(Cl)c(Cl)c(Cl)c2C1=O	1	-1	-1	5.8*	-39*	nt
CCN(CC)c1ccc(C(=C2C=CC(=[N+](CC)CC)C=C2)c2ccccc2)cc1	nt	nt	-12	0	-56*	nt
O=C(N/C=C/n1cnc2cc(C(F)(F)F)ccc21)c1ccccc1F	nt	nt	1	44*	-11	nt
Cc1ccc(S(=O)(=O)N[C@H]2C=C[C@@H](CC(=O)N3CCC(Cc4ccccc4)CC3)O[C@H]2CO)cc1	1	85*	nt	0	-1	12
COC(=O)COc1ccccc1/C=C1/NC(=O)NC1=O	3	-3	0	nt	nt	5
CCOC(=O)c1sc(=S)n(C)c1NC(=O)c1ccc(OC)cc1	3	3	2	0	-21*	-5
COC(=O)CCC(=O)NC(=S)Nc1sc(C)c(C)c1C(N)=O	nt	nt	24	nt	nt	nt
CCCC(=O)Nc1ccc2c(c1)C(=O)N(C)C[C@@H](OC)[C@H](C)CN(Cc1ccncc1)[C@@H](C)CO2	nt	nt	nt	nt	2	0
CCOC(=O)c1c(NC(=O)CCN2CCOCC2)sc2c1CC(C)(C)OC2	nt	nt	10	nt	nt	-2
OCCN(CC#CCn1c2ccccc2c2ccccc21)CCO	nt	nt	35	0	-29*	nt
COc1ccccc1C(=O)N/N=C/c1ccc2c(c1)OCO2	1	-1	-6	0	-2	0
C[C@H](CO)N1C[C@H](C)[C@@H](CN(C)Cc2ccc(-c3ccccc3)cc2)Oc2c(NC(=O)CCC(F)(F)F)cccc2C1=O	nt	nt	nt	nt	3	nt
Cc1cccc(N2CCN(C(=O)CCN3C(=O)C4C5C=CC(C5)C4C3=O)CC2C)c1 (stereo not drawn)	nt	nt	5	44*	nt	nt
CC(C)(C)[S@](=O)N1Cc2cc(C(=O)NCc3ccncc3)nc(-c3cccc(-c4ccc(C#N)cc4)c3)c2[C@@H]1CCO	-2	-10	nt	0	0	18
COc1ccccc1NC(=O)N1CC(=O)N2[C@H](CO)[C@@H](c3ccc(-c4ccc(C)cc4)cc3)[C@@H]2C1	nt	nt	nt	nt	6	-2
